# Measured values from different studies.
# Lines come from different studies, so protocols differ.
# Organism: Leishmania donovani
# Read-out: parasite growth
SMILES,method,cells,time,notes,IC50
CCCCCCCCCCCCCCCCOP(=O)([O-])OCC[N+](C)(C)C,,,,promastigote,4230 nM
N=C(N)c1ccc(OCCCCCOc2ccc(C(=N)N)cc2)cc1,resazurin,,72 h,promastigote,1.65 µg/mL
Cc1cc(NC(=O)Nc2ccc3c(c2)OC(F)(F)O3)cc(C(F)(F)F)n1,,,,"intracellular, amastigote",860 nM
CCC/C=C/c1cc2c(C=O)c(O)c(CC=C(C)C)cc2o1,resazurin,,48 h,promastigote,6.2 µg/mL
O=[N+]([O-])c1c(CS(=O)(=O)c2ccccc2)nc2c(Br)cc(Br)cn12,MTT,,72 h,promastigote,1800 nM
COc1cc(NC(C)CCCN)c2ncccc2c1 (centres unmarked),resazurin,,,promastigote,19.9 µg/mL
CCCCCCCCCCCCCCCCOP(=O)([O-])OCC[N+](C)(C)C,,,,"intracellular, amastigote",1830 nM
c1ccc(CNc2nc(-c3ccccn3)nc3ccccc23)cc1,,THP-1,,"intracellular, amastigote",2170 nM
COc1cc(NC(C)CCCNCCNCCNCCCC(C)Nc2cc(OC)cc3cccnc23)c2ncccc2c1.Cl.Cl (centres unmarked),resazurin,,,promastigote,2.99 µg/mL
N=C(N)c1ccc(OCCCCCOc2ccc(C(=N)N)cc2)cc1,,,,promastigote,651 nM
Fc1cccc(Nc2nc(-c3ccccn3)nc3ccccc23)c1,,THP-1,,"intracellular, amastigote",1400 nM
C[C@@H]1[C@H](O)[C@@H](C)/C=C/C=C/C=C/C=C/C=C/C=C/C=C/[C@H](O[C@@H]2O[C@H](C)[C@@H](O)[C@H](N)[C@@H]2O)C[C@@H]2O[C@](O)(C[C@@H](O)C[C@@H](O)[C@H](O)CC[C@@H](O)C[C@@H](O)CC(=O)O[C@H]1C)C[C@H](O)[C@H]2C(=O)O,,THP-1,5 days,"intracellular, amastigote",400 nM
N=C(N)c1ccc(OCCCCCOc2ccc(C(=N)N)cc2)cc1,resazurin,,48 h,promastigote,1 µg/mL
c1ccc(-c2nc(N3CCCC3)c3ccccc3n2)nc1,imaging,THP-1,,"intracellular, amastigote",1300 nM
C[C@@H]1[C@H](O)[C@@H](C)/C=C/C=C/C=C/C=C/C=C/C=C/C=C/[C@H](O[C@@H]2O[C@H](C)[C@@H](O)[C@H](N)[C@@H]2O)C[C@@H]2O[C@](O)(C[C@@H](O)C[C@@H](O)[C@H](O)CC[C@@H](O)C[C@@H](O)CC(=O)O[C@H]1C)C[C@H](O)[C@H]2C(=O)O,resazurin,,72 h,promastigote,0.57 µg/mL
C[C@@H]1[C@H](O)[C@@H](C)/C=C/C=C/C=C/C=C/C=C/C=C/C=C/[C@H](O[C@@H]2O[C@H](C)[C@@H](O)[C@H](N)[C@@H]2O)C[C@@H]2O[C@](O)(C[C@@H](O)C[C@@H](O)[C@H](O)CC[C@@H](O)C[C@@H](O)CC(=O)O[C@H]1C)C[C@H](O)[C@H]2C(=O)O,resazurin,,,promastigote,0.19 µg/mL
c1ccc(CN2CCN(c3nc(-c4ccccn4)nc4ccccc34)CC2)cc1,,THP-1,,"intracellular, amastigote",4200 nM
